In the library only some 2.3% were active in any assay of this set; here they are far more common.
OXTR potentiate: potentiates the human oxytocin receptor response | P30559 | CHO-OTR cells, Fluo-8 calcium fluorescence, potentiator mode; 0% = oxytocin EC15, 100% = EC100 | activation, % at 3 µM | actives 0.061% (n = 320,000) | AID 2445;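 active = activation above that plate's cutoff, the mean activation of tested compounds plus 3 SD, cut at about 6.6% in these data, passing the limit was not always enough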;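 also: 100% uses oxytocin at 75 nM as the full agonist control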
Target sequence (P30559 whole entry, looked up): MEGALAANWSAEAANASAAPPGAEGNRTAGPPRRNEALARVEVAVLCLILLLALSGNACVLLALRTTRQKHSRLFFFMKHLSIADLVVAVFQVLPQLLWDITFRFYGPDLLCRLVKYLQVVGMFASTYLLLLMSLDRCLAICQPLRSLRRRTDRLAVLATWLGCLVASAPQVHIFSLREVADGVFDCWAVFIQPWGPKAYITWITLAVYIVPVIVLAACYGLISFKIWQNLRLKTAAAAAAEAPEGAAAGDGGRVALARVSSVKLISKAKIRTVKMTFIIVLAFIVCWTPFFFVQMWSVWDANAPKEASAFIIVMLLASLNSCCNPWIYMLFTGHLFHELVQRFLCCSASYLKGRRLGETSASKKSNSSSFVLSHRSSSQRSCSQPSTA
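Assay system: CHO-OTR cells, human receptor / Also added: oxytocin at about EC15, sub-maximal agonist stimulus / Dosing: single dose, 3.0 µM nominal final compound concentration / Incubation: 6 min pre-incubation, 100 s read / Technique: Fluo-8 calcium dye fluorescence / Read-out: % activation vs EC15 and EC100 oxytocin / Benchmarks: EC15 oxytocin low, 75 nM oxytocin high / Replicates: singlicate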
V1aR counter: counter-screen for oxytocin receptor agonists: human V1a receptor agonists; P37288; CHO-V1R cells, Fluo-8 calcium fluorescence, agonist mode; 0% DMSO, 100% 3 nM vasopressin; actives 0.25% (n = 320,000); activation, % at 3 µM;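 active = activation above the mean activation of all tested compounds plus 3 SD, per screening run, cut at about 20% in these data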;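 also: signal is peak over basal fluorescence ratio across a 100 second FLIPR read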
TAAR1 agonist: human TAAR1 agonism; actives 0.99% (n = 360,000); AID 624467; CHO RD-HGA16 TAAR1, Fluo-8 calcium fluorescence; vehicle wells 0%, saturating PEA agonist 100%; activation, % at 3 µM; Q96RJ0;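 active = activation above the mean activation of all test compounds in the run plus 3 SD, cut at about 38% in these data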
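System: CHO-derived RD-HGA16 cells with stable Gα16 and human TAAR1 / Times: 17-24 h plating, Fluo-8 75 min 37 °C, 30 min RT / Technique: calcium-sensitive Fluo-8 signal, excitation 470-495, emission 515-575 nm / Measure: % activation relative to PEA EC100 response / Benchmarks: DMSO and PEA EC100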
OXTR ag: human OXTR agonism. P30559. CHO-OTR cells, Fluo-8 calcium fluorescence; normalized: DMSO 0%, oxytocin 100%. activation, % at 3 µM. actives 0.32% (n = 320,000). AID 2435;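 active = activation above the mean of all tested compounds plus 3 SD, cutoff set per screening run, cut at about 20% in these data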;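 also: peak over basal fluorescence ratio from a 100 s FLIPR kinetic read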
TAAR1 antag: antagonists of human TAAR1; CHO RD-HGA16 TAAR1, Fluo-8 calcium fluorescence, antagonist; inhibition, % at 3 µM; actives 1.5% (n = 360,000); AID 624466;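 active = inhibition above a per-plate cutoff, the mean inhibition of test compounds on that plate plus 3 SD, cut at about 49% in these data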;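 also: 0% = DMSO plus EC80 beta-PEA response and 100% = DMSO alone without agonist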
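Test system – hTAAR1-expressing CHO RD-HGA16 cells, Gα16-coupled · Reagent – β-PEA at EC80 concentration, post-compound challenge · Compound dosing – 3 µM, single point · Timing – 140 s kinetic read after compound, 140 s after agonist · Detection – Fluo-8 intracellular calcium dye fluorescence, real-time kinetic reads · Control set – DMSO and EC80 PEA controls · Repeats – n of 1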
TAAR1 ag confirm: human TAAR1 agonism, confirmed | shares compounds with TAAR1 agonist | CHO RD-HGA16 TAAR1, Fluo-8 calcium fluorescence; scaled: DMSO 0%, maximal phenethylamine 100% | activation, % at 3 µM | actives 82% (n = 2,400) | AID 651783;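 active = activation above a cutoff set at the run's mean compound activation plus 3 SD, cut at about 39% in these data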
Ga16 nonsel ag: nonselective agonism, TAAR1 counter-screen. shares compounds with TAAR1 agonist. CHO-Ga16 parental, Fluo-8 calcium fluorescence; normalized to maximal ATP response, DMSO zero. activation, % at 3 µM. actives 50% (n = 2,400);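 active = activation above the run cutoff, the mean activation over all tested wells plus 3 SD, cut at about 12% in these data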;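 also: 0% = DMSO wells and 100% = maximal ATP response on the peak over basal ratio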
TAAR1 desens: counter-screen for human TAAR1 agonists: agonists that desensitize TAAR1; CHO RD-HGA16 hTAAR1, Fluo-8 calcium, beta-PEA response inhibition; inhibition, % at 3 µM; shares compounds with TAAR1 agonist; actives 46% (n = 2,400);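 active = inhibition above the run cutoff, the mean inhibition of all test compounds plus 3 SD, cut at about 49% in these data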;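 also: beta-PEA stimulus applied at its EC80; loss of beta-PEA calcium signal after compound pretreatment read as receptor desensitization; 0% = DMSO with beta-PEA at EC80 and 100% = DMSO alone without agonist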
Ga16 antag count: counter-screen for TAAR1 agonists: nonselective Ga16 antagonists; shares compounds with TAAR1 agonist; CHO-Ga16 ATP-induced calcium, Fluo-8 fluorescence; inhibition, % at 3 µM; actives 39% (n = 2,400); AID 651952;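 active = inhibition above the plate's mean compound inhibition plus 3 SD, computed per plate, cut at about 22% in these data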;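 also: 0% = EC80 ATP with DMSO and 100% = DMSO wells without ATP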
* marks the source's active call; other numbers are inactive results; / = not tested or not shown.

SMILES	OXTR potentiate	V1aR counter	TAAR1 agonist	OXTR ag	TAAR1 antag	TAAR1 ag confirm	Ga16 nonsel ag	TAAR1 desens	Ga16 antag count
CC(C)Oc1ccc(CCN)cc1Cl	-4.9	1.2	51.7*	1.0	-27.7	67.5*	10.9	11.2	2.1
Cn1cccc1CNCCc1ccccc1F	-1.6	0.7	62.9*	0.0	67.1*	101.6*	-0.7	81.9*	4.5
CC(OC(=O)c1cn(C)c2ccccc12)C(=O)N1CCCC1 (stereo not given)	-1.1	-0.1	1.1	-0.7	8.5	/	/	/	/
CN(C(=O)Oc1ccc(F)cc1)c1ccccc1	-0.4	0.9	6.6	1.1	-15.5	/	/	/	/
CCOC(=O)[C@]12Cc3c(cc(OC)c(OC)c3OC)[C@H]1N(C(C)C)C(=O)c1ccccc12	/	/	-0.6	/	2.7	/	/	/	/
CNCC(C)c1ccccc1 (stereo not given)	-6.9	0.6	83.6*	0.8	59.4*	94.3*	0.9	83.0*	1.9
COC(=O)C1=C(c2ccccc2OCc2ccccc2)C[C@@H]2CC[C@H]1N2C(=O)NCc1cccc(F)c1	-1.9	1.6	14.1	0.4	41.8	/	/	/	/
CN(CCc1ccccc1)Cc1c[nH]c2ccccc12	-4.6	1.7	92.7*	0.9	83.6*	95.7*	2.1	76.6*	2.5
Cc1cccc(-n2c(/C=C/c3ccccn3)nc3ccccc3c2=O)c1	-11.0	-1.2	4.3	-1.7	11.7	/	/	/	/
CCN(CC)c1ccc(/C=C/[N+](=O)[O-])cc1	-17.5	72.6*	226.6*	41.6*	89.8*	50.7*	58.1*	50.6*	58.8*
C[C@@H]1CN([C@@H](C)CO)C(=O)CCCn2cc(nn2)CO[C@H]1CN(C)C(=O)Oc1ccc2ccccc2c1	/	/	8.2	/	-11.3	/	/	/	/
C[CH2][Hg][S]c1ccccc1C(=O)O	12.1*	6.6	120.1*	4.3	95.7*	44.4*	59.4*	73.0*	84.1*
CCOC(=O)C(O)(c1ccc(NC(=S)NC(=O)c2ccc(Cl)cc2Cl)c(C)c1)C(F)(F)F (stereo not given)	-12.6	34.2*	76.1*	32.0*	99.2*	95.8*	55.7*	106.6*	84.6*
Cc1cc(C)n(-c2ccc(NN=C(C#N)C#N)cc2)n1	-18.6	18.5	15.0	18.7	23.5	/	/	/	/
N#Cc1c(N2CCNCC2)nc(-c2ccco2)c2c1CCCC2	0.8	-0.1	79.7*	-0.9	48.2	96.1*	16.5*	90.5*	15.1
CC=C(C)C1(CCC)C(=O)NC(=S)NC1=O	/	/	4.0	/	0.6	/	/	/	/
COc1ccc(CCn2c(O)c(C=NCCCN(C)C)c(=O)[nH]c2=O)cc1OC	-0.8	0.6	3.2	1.1	-2.7	/	/	/	/
CN1CC(C(=O)c2ccc(Cl)cc2)C(c2ccccc2)C1 (stereo not given)	-12.3	1.3	45.3*	1.1	1.8	75.4*	12.7*	35.7	11.0
Cc1cccc(C)c1-n1nnnc1C(CCc1ccccc1)N1CCC(n2c(=O)[nH]c3ccccc32)CC1 (stereo not given)	/	/	4.0	/	16.5	/	/	/	/
CCC(=NCCc1ccccc1)c1c(O)[nH]c(=O)[nH]c1=O	-8.1	0.8	/	0.7	/	/	2.8	/	3.8
NCC(=O)c1ccccc1	/	/	88.8*	/	52.7*	89.1*	6.8	87.9*	1.6
CCOC(=O)[C@]12Cc3cc(C)ccc3[C@H]1N(C(C)C)C(=O)c1ccccc12	/	/	0.1	/	-39.1	/	/	/	/
CCCCCCCSc1cc(OC)c(CCNC)cc1OC	-12.4	5.0	66.8*	6.4	35.3	51.7*	21.0*	44.3	24.1*
CCN(CC)c1ccc(/C=C2/C(=O)NC(=O)N(Cc3ccco3)C2=O)cc1	-5.2	0.8	44.9*	1.9	20.7	66.1*	30.0*	41.4	34.3*
CC1CN(CC(=O)c2ccccc2Cl)CC(C)O1 (stereo not given)	-8.3	1.5	84.8*	-0.7	54.2*	105.8*	2.8	43.5	-10.3
CCCC[N+]1(C)[C@@H]2CC(OC(=O)[C@H](CO)c3ccccc3)C[C@H]1[C@@H]1O[C@@H]12 (stereo not given in full)	-1.1	0.2	0.0	0.3	-8.7	/	/	/	/
CC(NC1=NCCS1)c1ccccc1 (stereo not given)	0.6	0.5	/	0.6	/	/	-0.2	/	-0.3
N#CC1C(C#N)C2CCC1C1C2N1c1ccccc1 (stereo not given)	/	/	0.2	/	7.8	/	/	/	/
COc1ccc2c3c1OC1C(=O)CC[C@@]4(O)[C@@H](C2)N(CC2CC2)CC[C@]314 (stereo not given in full)	-7.7	0.8	0.6	2.5	14.4	/	/	/	/
